From PubChem
T cruzi inh: inhibitors of intracellular T. cruzi growth, primary screen, luminescence, NIH3T3 host cells; T. cruzi beta-gal in NIH3T3, 90 h; inhibition, % (concentration not given with the values); 1.4% of 300,000 active; AID 1885, 2009;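 active = mean inhibition across valid replicates above about 55%, limit read from the data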;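 also: signal also drops with host cell toxicity which is not excluded here; 0% = plate median of DMSO wells and 100% = zero luminescence signal; higher percent means less beta-gal luminescence so fewer parasites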
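assay system = mouse NIH/3T3 fibroblasts infected with β-gal-expressing T. cruzi Tulahuen C4 | input = 5,000 NIH/3T3 host cells per well | buffer or medium = DMEM plus 2% FBS | timing = 3 h host attachment, then at least 90 h co-culture | measured by = GalScreen luminescence, 60 min | evaluation = luminescence reflecting intracellular parasite burden, expressed as percent inhibition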
Mdm2 MdmX PPI: inhibitors of human Mdm2-MdmX association, primary screen, cell-based, luminescence, split luciferase, SaOS-2, uHTS; Protein Mdm4 (Homo sapiens) + E3 ubiquitin-protein ligase Mdm2 (Homo sapiens), …; SaOS-2 split-luciferase Mdm2/MdmX complementation; inhibition, % at 8 µM; 3% of 330,000 active;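 active = inhibition of at least 50% at 8 µM in the primary screen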
Beta cell apopt: inhibitors of cytokine-induced beta cell apoptosis, primary screen, luminescence. INS-1E cytokine-induced death, ATP luminescence, 48 h; percent of positive-control rescue, neutral wells zero. protection from apoptosis, % (concentration not given with the values). 0.8% of 300,000 active;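 active = Every replicate reaches about 75%, or at least half do and their mean reaches it too, limit read from the data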;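 also: 0% = cytokine-treated negative control wells and 100% = positive control rescue; higher means more ATP so stronger rescue from cytokine killing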
Calb FLC: C. albicans growth inhibition with fluconazole, primary screen, CaCi-2 strain, Alamar Blue fluorescence | C. albicans CaCi-2 + fluconazole, 48 h | growth inhibition, % (concentration not given with the values) | 0.57% of 300,000 active | AID 1979, 2009;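 active = growth inhibition above about 58% in most replicates, limit read from the data, passing the limit was not always enough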;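 also: all wells also contain fluconazole at 8 µg/ml as a sub-toxic cotreatment; 0% = median of DMSO wells and 100% = median of geldanamycin control wells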
SKKanGAS inh: S. pyogenes SKKanGAS growth inhibitors in kanamycin, primary screen, streptokinase expression inhibitor project, SKKanGAS strain, BacTiter-Glo luminescence. 6 h. inhibition, % at 7.5 µM. 1.3% of 300,000 active;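 active = mean replicate score, as percent of positive control median, at least 50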;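 also: strain carries kanamycin resistance gene driven by streptokinase promoter and grows in 40 µg/ml kanamycin; loss of luminescence reflects streptokinase promoter inhibition or plain growth inhibition; 0% = median of DMSO wells and 100% = positive control at its reference dose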
CSC inhib: cancer stem cell viability inhibitors, primary screen, luminescence; cancer stem cell-like cells viability; inhibition, % at 7.5 µM; 1.1% of 300,000 active; AID 2717, 2010; in the data active = inhibition above about 75%; tested in HMLE shEcad cells
Mdm2-MdmX conf: Mdm2-MdmX complex disruptors, retested hits, confirmation, luminescence, single concentration; 55% of 10,000 active; shares compounds with Mdm2 MdmX PPI; AID 489028, 2010; Mdm2-MdmX binding, luminescent assay; inhibition, % at 8 µM; in the data active = inhibition above about 40%
Full FLuc ctr: full-length luciferase signal inhibition, confirmation, counter-screen for Mdm2/MdmX interaction inhibitor project, cell-based, single concentration, SaOS-2 | shares compounds with Mdm2 MdmX PPI | SaOS-2 full-length luciferase counterscreen, luminescence | inhibition, % at 8 µM | 77% of 6,200 active;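 active = mean inhibition at 8 µM reaching about 37%, which flags the compound as non-specific, limit read from the data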;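 also: p53-null SaOS-2 cells with luciferase driven by a doxycycline-inducible promoter; compound on cells about two nights before reading with doxycycline added after day one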
An asterisk follows results filed as active; ? = inconclusive; . = not tested or not shown. Sampled rows, rich in hits. Any-hit rate of the full collection: about 5.7%.

SMILES | T cruzi inh | Mdm2 MdmX PPI | Beta cell apopt | Calb FLC | SKKanGAS inh | CSC inhib | Mdm2-MdmX conf | Full FLuc ctr
Cc1ccc(C(=O)O/N=C(\N)c2ccc(Br)cc2)cc1C | 13 | 99* | -2 | -1 | -10 | 0 | 83* | 116*
O=c1cc(O)c2sc(Nc3ccc(F)cc3)nc2[nH]1 | -17 | 66* | . | -26 | 7 | 10 | 48* | 42*
CCN(CC)c1ccc(/C=N/NC(=O)c2ccco2)c(O)c1 | 61* | 59* | 93* | 89* | . | 113* | 57* | 55*
Cc1nc(N2CCN(c3ccccc3O)CC2)c2c(-c3ccccc3)csc2n1 | -6 | 52* | -9 | -5 | ? | 46 | 55* | 59*
CN1C2CCC1/C(=C\c1ccc(F)cc1)C(=O)/C2=C/c1ccc(F)cc1 | 27 | 89* | 2 | 47 | 2 | 0 | 53* | 19
Nc1c(-c2ccc3c(c2)OCCO3)oc2ccccc2c1=O | -4 | -39 | 0 | 7 | 2 | 0 | . | .
COc1cccc(NC(=O)Cn2c3ccc(OC)cc3c3nc4n(c(=O)c32)CCS4)c1 | 2 | 37 | 15 | 20 | 3 | 15 | . | .
NC1=NC(=O)C(Cc2cc(Cl)ccc2Cl)S1 (stereo not drawn) | -2 | 20 | -14 | 5 | -7 | -10 | . | .
O=C(CCN1C(=O)[C@@H]2Cc3ccccc3CN2C1=O)Nc1cccc(F)c1 | -2 | 9 | -4 | 1 | 5 | -14 | . | .
CSc1ccc(COC(=O)c2cc([N+](=O)[O-])ccc2N2CCOCC2)cc1 | 41 | 61* | 68 | 0 | 0 | 60 | 77* | 113*
Cn1c(=NC(=O)c2ccc(S(=O)(=O)N3CCCc4ccccc43)cc2)sc2cc(S(C)(=O)=O)ccc21 | 52 | 20 | 12 | 10 | 3 | 0 | . | .
COc1ccccc1Oc1ccc(N2CC(C(=O)OCC(=O)c3ccccc3)CC2=O)cc1 (stereo not drawn) | -11 | 19 | -1 | 6 | 1 | 1 | . | .
Cn1c(SCC(=O)NCc2ccccc2)nc2c([nH]c3ccccc32)c1=O | 2 | 29 | -2 | -5 | -4 | 10 | . | .
O=S(=O)(c1ccccc1Cl)N1CCC(Cc2ccccc2)CC1 | 23 | -23 | 1 | -3 | 15 | -2 | . | .
CCN(C(=O)c1ccc2c(Cl)c3c(nc2c1)CCC3)c1ccc(C)c(C)c1 | 28 | 53* | 11 | 1 | 27 | . | 43* | 82*
COc1cc(OC)cc(C(=O)N2CC(=O)Nc3ccccc32)c1 | -7 | 43 | 15 | 1 | -3 | 56 | . | .
CC(=O)c1cccc(NC(=O)Nc2ccc3c(c2)OCO3)c1 | . | -23 | -7 | -38 | . | 6 | . | .
O=C(COC(=O)Cc1ccc(S(=O)(=O)N2CCOCC2)s1)Nc1ccc([N+](=O)[O-])cc1 | . | 0 | -8 | . | . | -9 | . | .
CCN(c1ccccc1)S(=O)(=O)c1ccc(C(=O)N(CCCN(C)C)c2nc3cc4c(cc3s2)OCO4)cc1 | 24 | 65* | -13 | -2 | 2 | 5 | 49* | 48*
Cc1cc(C(=O)N2CC=C(c3ccccc3)CC2)c2ccccc2n1 | -8 | 55* | 11 | 0 | -3 | 53 | 74* | 65*
CCc1ccc(C(O)(c2ccccc2OC)C(CN2CCOCC2)c2ccccc2)cc1 (stereo not drawn) | -3 | 44 | 15 | 13 | -2 | 6 | . | .
CC[C@]12c3[nH]c4cc(CCC(=O)N(C)C)ccc4c3CCN1C(=O)[C@@H](CC(=O)NCCN1CCOCC1)C[C@@H]2C(=O)N1CCN(C(=O)c2ccco2)CC1 | . | -4 | . | . | . | . | . | .
